Values after ≈ are worked out from the molar mass of the structure shown.
How the values were obtained:
Escherichia coli = test: Antibacterial activity against Escherichia coli ATCC 25922 after 24 hrs by resazurin dye based microdilution assay; format: functional; settings: ATCC 25922, 24 h
Summary of the method: (§1)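 MIC taken as the lowest concentration giving visible inhibition and/or by resazurin (1 mg/mL). Gentamicin was the control. Run in duplicate, repeated at least three times.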

Candida albicans [1] = test: Growth inhibition of Candida albicans ATCC 10231 at 62.5 ug/ml incubated for 48 hrs under dark condition by broth microdilution method relative to control; format: functional; settings: ATCC 10231, 48 h, read-out: GI
Summary of the method: (§2)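 CLSI M27-A3 broth microdilution in RPMI-1640, DMSO ≤1%. Inoculum 1-5 × 10^3 CFU/mL. Incubated 48 h at 30 °C, dark. % inhibition = 100 − (OD405 test − sterility control)/(OD405 growth control − sterility control), with growth and sterility control wells. Triplicate.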

Plasmodium falciparum = test: Antiplasmodial activity against chloroquine-sensitive Plasmodium falciparum 3D7 assessed as reduction in parasitic LDH activity after 48 hrs by Malstat reagent based […] method; format: functional; settings: 3D7, 48 h
Summary of the method: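 Unsynchronized P. falciparum 3D7 at 0.5% parasitemia and 1% hematocrit in RPMI with 3% Albumax II. Exposed to 100, 25, 6.25 and 1.56 µg/mL for 48 h at 37 °C under 90% N2/5% CO2/5% O2. After three freeze-thaw cycles, LDH measured with Malstat and NBT/PES, 1 h in the dark, read at 650 nm. IC50 by Probit; triplicate, ≥2 experiments.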

Cryptococcus neoformans [2] = test: Growth inhibition of Cryptococcus neoformans ATCC 32264 at 7.8 ug/ml incubated for 48 hrs under dark condition by broth microdilution method relative to control; format: functional; settings: ATCC 32264, 48 h, read-out: GI; summary of the method: as §2
Staphylococcus aureus [3] = test: Antibacterial activity against vancomycin-intermediate Staphylococcus aureus after 24 hrs by resazurin dye based microdilution assay; format: functional; summary of the method: as §1
Klebsiella pneumoniae [4] = test: Antibacterial activity against carbapenemase positive Klebsiella pneumoniae BAA 1705 after 24 hrs by resazurin dye based microdilution assay; format: functional; settings: BAA 1705, 24 h; summary of the method: as §1
Candida albicans [5] = test: Growth inhibition of Candida albicans ATCC 10231 at 125 ug/ml incubated for 48 hrs under dark condition by broth microdilution method relative to control; format: functional; settings: ATCC 10231, 48 h, read-out: GI; summary of the method: as §2
Leishmania panamensis = test: Antileshmanial activity against EpiR/GFP fused Leishmania panamensis MHOM/CO/87/UA140 intracellular amastigotes infected in human […] cells after 72 hrs by flow cytometric method; format: functional, cell-based; settings: MHOM/CO/87/UA140, 72 h
Summary of the method: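 PMA-treated U-937 cells (3 × 10^5 cells/mL) infected with stationary-phase GFP L. panamensis promastigotes (15:1), 3 h at 34 °C, then washed. After 24 h, compounds added at 50, 12.5, 3.125 and 0.78 µg/mL for 72 h at 37 °C. EC50 by Probit; triplicate, two experiments.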

Candida albicans [6] = test: Growth inhibition of Candida albicans ATCC 10231 at 3.4 ug/ml incubated for 48 hrs under dark condition by broth microdilution method relative to control; format: functional; settings: ATCC 10231, 48 h, read-out: GI
Cryptococcus neoformans [7] = test: Growth inhibition of Cryptococcus neoformans ATCC 32264 at 125 ug/ml incubated for 48 hrs under dark condition by broth microdilution method relative to control; format: functional; settings: ATCC 32264, 48 h, read-out: GI; summary of the method: as §2
Pseudomonas aeruginosa = test: Antibacterial activity against Pseudomonas aeruginosa ATCC 27853 after 24 hrs by resazurin dye based microdilution assay; format: functional; settings: ATCC 27853, 24 h; summary of the method: as §1
Staphylococcus aureus [8] = test: Antibacterial activity against methicillin-resistant Staphylococcus aureus ATCC 43300 after 24 hrs by resazurin dye based microdilution assay; format: functional; settings: ATCC 43300, 24 h
Summary of the method: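 Broth microdilution in Mueller Hinton broth, inoculum 5 × 10^5 – 8 × 10^5. Compound stocks diluted in MHB with 5% DMSO and 0.1% Tween 80. Incubation 24 h at 35-37 °C. MIC is the lowest concentration with visible growth inhibition and/or by resazurin (1 mg/mL) read-out. Gentamicin as control. Run in duplicate, replicated at least three times.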

Cryptococcus neoformans [9] = test: Antifungal activity against Cryptococcus neoformans ATCC 32264 incubated for 48 hrs under dark condition by broth microdilution method; format: functional; settings: ATCC 32264, 48 h
Summary of the method: (§3)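 CLSI M27-A3 broth microdilution in RPMI-1640, DMSO ≤1%, compounds at 250-0.98 µg/mL final. Inoculum 1-5 × 10^3 CFU/mL. Incubated 48 h at 30 °C in a moist dark chamber, read at OD405. MIC80 and MIC50 taken from % inhibition dose-response curves (mean ± SEM, triplicate). Amphotericin B was the positive control.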

Candida albicans [10] = test: Growth inhibition of Candida albicans ATCC 10231 at 7.8 ug/ml incubated for 48 hrs under dark condition by broth microdilution method relative to control; format: functional; settings: ATCC 10231, 48 h, read-out: GI; summary of the method: as §2
U-937 = test: Cytotoxicity against human U937 cells after 72 hrs by MTT assay; format: cell-based; settings: u-937, 72 h
Summary of the method: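 Exponentially growing U-937 at 1 × 10^5 cells/mL in RPMI-1640 with 10% FBS were exposed to 200, 50, 12.5 and 3.125 µg/mL for 72 h at 37 °C, 5% CO2. MTT for 3 h, stopped with isopropanol/SDS, formazan read at 570 nm, blank-corrected. LC50 by Probit from % viability against untreated cells. Triplicate, at least two independent experiments.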

Neisseria gonorrhoeae = test: Antibacterial activity against beta lactamase positive Neisseria gonorrhoeae ATCC 31426 by oxidase test; format: functional
Summary of the method: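 Agar dilution MIC on GC agar with 1% isovitalex containing increasing compound concentrations. Plates inoculated with about 1×10^4 CFU (5 µL). MIC is the lowest concentration that inhibited growth, with growth confirmed by oxidase test. Run in duplicate, repeated at least three times.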

Cryptococcus neoformans [11] = test: Growth inhibition of Cryptococcus neoformans ATCC 32264 at 3.4 ug/ml incubated for 48 hrs under dark condition by broth microdilution method relative to control; format: functional; settings: ATCC 32264, 48 h, read-out: GI
Candida albicans [12] = test: Growth inhibition of Candida albicans ATCC 10231 at 250 ug/ml incubated for 48 hrs under dark condition by broth microdilution method relative to control; format: functional; settings: ATCC 10231, 48 h, read-out: GI; summary of the method: as §2
Cryptococcus neoformans [13] = test: Growth inhibition of Cryptococcus neoformans ATCC 32264 at 31.25 ug/ml incubated for 48 hrs under dark condition by broth microdilution method relative to control; format: functional; settings: ATCC 32264, 48 h, read-out: GI; summary of the method: as §2
Candida albicans [14] = test: Antifungal activity against Candida albicans ATCC 10231 incubated for 48 hrs under dark condition by broth microdilution method; format: functional; settings: ATCC 10231, 48 h; summary of the method: as §3
Klebsiella pneumoniae [15] = test: Antibacterial activity against ESBL positive Klebsiella pneumoniae ATCC 700603 after 24 hrs by resazurin dye based microdilution assay; format: functional; settings: Klebsiella pneumoniae, 700603, 24 h; summary of the method: as §1
Candida albicans [16] = test: Growth inhibition of Candida albicans ATCC 10231 at 15.62 ug/ml incubated for 48 hrs under dark condition by broth microdilution method relative to control; format: functional; settings: ATCC 10231, 48 h, read-out: GI; summary of the method: as §2
Cryptococcus neoformans [17] = test: Growth inhibition of Cryptococcus neoformans ATCC 32264 at 250 ug/ml incubated for 48 hrs under dark condition by broth microdilution method relative to control; format: functional; settings: ATCC 32264, 48 h, read-out: GI; summary of the method: as §2
Candida albicans [18] = test: Growth inhibition of Candida albicans ATCC 10231 at 31.25 ug/ml incubated for 48 hrs under dark condition by broth microdilution method relative to control; format: functional; settings: ATCC 10231, 48 h, read-out: GI; summary of the method: as §2
Cryptococcus neoformans [19] = test: Growth inhibition of Cryptococcus neoformans ATCC 32264 at 62.5 ug/ml incubated for 48 hrs under dark condition by broth microdilution method relative to control; format: functional; settings: ATCC 32264, 48 h, read-out: GI; summary of the method: as §2
Cryptococcus neoformans [20] = test: Growth inhibition of Cryptococcus neoformans ATCC 32264 at 15.62 ug/ml incubated for 48 hrs under dark condition by broth microdilution method relative to control; format: functional; settings: ATCC 32264, 48 h, read-out: GI; summary of the method: as §2
Staphylococcus aureus [21] = test: Antibacterial activity against methicillin-sensitive Staphylococcus aureus ATCC 25923 after 24 hrs by resazurin dye based microdilution assay; format: functional; settings: ATCC 25923, 24 h; summary of the method: as §1
Trypanosoma cruzi = test: Antitrypanosomal activity against Trypanosoma cruzi Tulahuen intracellular amastigote harboring LacZ infected in human U937 cells after 72 hrs by CPRG/Nonidet reagent based spectrophotometric method; format: functional, cell-based; settings: U-937, 72 h
Summary of the method: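 U-937 cells at 2.5 × 10^5 cells/mL in RPMI-1640 with 10% serum and 0.1 µg/mL PMA were infected with β-galactosidase-transfected Tulahuen epimastigotes at 5 parasites per cell. Infected cells were exposed to 50, 12.5, 3.125 and 0.78 µg/mL for 72 h. CPRG (100 uM) and 0.1% Nonidet P-40 were added for 3 h, read at 570 nm. EC50 by Probit. Triplicate, at least two experiments; benznidazole as reference.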

Compound	MIC (Escherichia coli)	inhibition of growth at 62.5 µg/mL (Candida albicans [1])	EC50 (Plasmodium falciparum)	inhibition of growth at 7.8 µg/mL (Cryptococcus neoformans [2])	MIC (Staphylococcus aureus [3])	MIC (Klebsiella pneumoniae [4])	inhibition of growth at 125 µg/mL (Candida albicans [5])	EC50 (Leishmania panamensis)	inhibition of growth at 3.4 µg/mL (Candida albicans [6])	inhibition of growth at 125 µg/mL (Cryptococcus neoformans [7])	MIC (Pseudomonas aeruginosa)	MIC (Staphylococcus aureus [8])	MIC50 (Cryptococcus neoformans [9])	MIC80 (Cryptococcus neoformans [9])	inhibition of growth at 7.8 µg/mL (Candida albicans [10])	LC50 (U-937)	MIC (Neisseria gonorrhoeae)	inhibition of growth at 3.4 µg/mL (Cryptococcus neoformans [11])	inhibition of growth at 250 µg/mL (Candida albicans [12])	inhibition of growth at 31.25 µg/mL (Cryptococcus neoformans [13])	other results
Clc1ccc(N2N=C(c3ccc(Br)cc3)CC2c2cccc(Nc3ccnc4cc(Cl)ccc34)c2)cc1 (stereo not given)	> 1000 µg/mL	13.7%	10.3 µg/mL (≈ 17.4 µM)	0%	> 1000 µg/mL	> 1000 µg/mL	23.4%	16 µg/mL (≈ 27.2 µM)	3.47%	23%	> 1000 µg/mL	> 1000 µg/mL	≥ 250 µg/mL	≥ 250 µg/mL	6.28%	35.7 µg/mL (≈ 60.7 µM)	> 1000 µg/mL	0%	39.6%	17%	MIC50 (Candida albicans [14]): ≥ 250 µg/mL; MIC80 (Candida albicans [14]): ≥ 250 µg/mL; MIC (Klebsiella pneumoniae [15]): > 1000 µg/mL; inhibition of growth at 15.62 µg/mL (Candida albicans [16]): 6.77%; inhibition of growth at 250 µg/mL (Cryptococcus neoformans [17]): 27.5%; inhibition of growth at 31.25 µg/mL (Candida albicans [18]): 7.39%; inhibition of growth at 62.5 µg/mL (Cryptococcus neoformans [19]): 17.8%; inhibition of growth at 15.62 µg/mL (Cryptococcus neoformans [20]): 0.14%; MIC (Staphylococcus aureus [21]): > 1000 µg/mL; EC50 (Trypanosoma cruzi): 29.5 µg/mL (≈ 50.1 µM)
Clc1ccc(N2N=C(c3ccccc3)CC2c2cccc(Nc3ccnc4cc(Cl)ccc34)c2)cc1 (stereo not given)	> 1000 µg/mL	10.9%	10.3 µg/mL (≈ 20.1 µM)	0%	> 1000 µg/mL	> 1000 µg/mL	18.9%	15.7 µg/mL (≈ 30.8 µM)	2.71%	46%	> 1000 µg/mL	> 1000 µg/mL	250 µg/mL (≈ 491 µM)	≥ 250 µg/mL	4.82%	> 200 µg/mL	> 1000 µg/mL	0%	26.9%	5.92%	MIC50 (Candida albicans [14]): ≥ 250 µg/mL; MIC80 (Candida albicans [14]): ≥ 250 µg/mL; MIC (Klebsiella pneumoniae [15]): > 1000 µg/mL; inhibition of growth at 15.62 µg/mL (Candida albicans [16]): 8.78%; inhibition of growth at 250 µg/mL (Cryptococcus neoformans [17]): 61%; inhibition of growth at 31.25 µg/mL (Candida albicans [18]): 10.5%; inhibition of growth at 62.5 µg/mL (Cryptococcus neoformans [19]): 13.8%; inhibition of growth at 15.62 µg/mL (Cryptococcus neoformans [20]): 0%; MIC (Staphylococcus aureus [21]): > 1000 µg/mL; EC50 (Trypanosoma cruzi): 15.1 µg/mL (≈ 29.7 µM)
O=C(/C=C/c1cccc(Nc2ccnc3cc(Cl)ccc23)c1)c1ccc(Cl)cc1	> 1000 µg/mL	50.3%	209 µg/mL (≈ 497 µM)	82%	> 1000 µg/mL	> 1000 µg/mL	68.2%	0.79 µg/mL (≈ 1.88 µM)	15.3%	100%	> 1000 µg/mL	> 1000 µg/mL	7.8 µg/mL (≈ 18.6 µM)	7.8 µg/mL (≈ 18.6 µM)	29%	0.7 µg/mL (≈ 1.67 µM)	> 1000 µg/mL	49.8%	78.4%	100%	MIC50 (Candida albicans [14]): 62.5 µg/mL (≈ 149 µM); MIC80 (Candida albicans [14]): ≥ 250 µg/mL; MIC (Klebsiella pneumoniae [15]): > 1000 µg/mL; inhibition of growth at 15.62 µg/mL (Candida albicans [16]): 39.4%; inhibition of growth at 250 µg/mL (Cryptococcus neoformans [17]): 100%; inhibition of growth at 31.25 µg/mL (Candida albicans [18]): 41.8%; inhibition of growth at 62.5 µg/mL (Cryptococcus neoformans [19]): 100%; inhibition of growth at 15.62 µg/mL (Cryptococcus neoformans [20]): 89%; MIC (Staphylococcus aureus [21]): > 1000 µg/mL; EC50 (Trypanosoma cruzi): 0.72 µg/mL (≈ 1.72 µM)
